Data as given in PubChem BioAssay AID624380 (The Scripps Research Institute Molecular Screening Center, 2012).
Screen size: about 2,300 compounds; about 120 (5.2%) were called active. The list is a sample of the results. A number with no mark means an inactive call.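 How the source made its calls: active means mean activation above the mean of DMSO-only wells plus 3 SD (cut at about 0.5% in these data); inactive means the rest.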

biological target: Mu-type opioid receptor (Homo sapiens) (UniProt P35372); assay: OPRM1 agonists via beta-arrestin recruitment, confirmation, counter-screen for mouse HTR2A agonist project, cell-based, luminescence, single concentration (AID 624380); details: U2OS OPRM1 beta-arrestin PathHunter, at 9.3 µM, active compounds read high, DMSO 0%, DAMGO 9.3 µM 100%
In short: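 System: U2OS OPRM1 beta-arrestin beta-gal complementation cell line | Quantity: 1000 cells per well | Reagent: DAMGO reference agonist, 9.3 µM | Doses: Single-point 9.3 µM, 0.93% DMSO | Schedule: 3 h compound treatment, 37 °C, 1 h room-temperature reagent step | Signal: Chemiluminescence from reconstituted beta-galactosidase after detection reagent addition | Replication: Three wells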

Chain of Mu-type opioid receptor (Homo sapiens) (P35372 whole entry, looked up): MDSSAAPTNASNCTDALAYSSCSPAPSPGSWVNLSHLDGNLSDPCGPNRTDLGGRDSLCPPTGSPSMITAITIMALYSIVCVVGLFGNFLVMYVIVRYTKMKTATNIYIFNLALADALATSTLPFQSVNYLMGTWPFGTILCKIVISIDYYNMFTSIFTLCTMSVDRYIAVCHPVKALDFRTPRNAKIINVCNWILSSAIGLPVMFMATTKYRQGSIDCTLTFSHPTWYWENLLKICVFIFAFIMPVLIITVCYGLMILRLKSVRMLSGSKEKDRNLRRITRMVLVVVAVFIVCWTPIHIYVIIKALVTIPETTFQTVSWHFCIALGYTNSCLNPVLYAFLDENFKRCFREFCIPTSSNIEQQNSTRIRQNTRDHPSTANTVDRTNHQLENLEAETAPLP

Row | Structure (SMILES) | activation
1 | COc1ccccc1CN1CCN(Cc2cc(OC)c(OC)cc2OC)CC1 | -0.5%
2 | COC(=O)[C@@]1(Cc2ccc(F)cc2)[C@H]2c3cc(C(=O)N(C)C)n(CCc4c[nH]c5ccc(OC)cc45)c3C[C@H]2CN1C(=O)c1ccccc1 | -0.5%
3 | COC(=O)[C@]12CCCCC=C1N(CCC1=CCCCC1)C(=O)[C@H](CC(=O)NCC1CCCCC1)C2 | -0.46%
4 | Cc1ccc(C(=O)N/C(=C/c2cccs2)C(=O)N2CCCCC2)cc1 | -0.51%
5 | COCCN(Cc1cc2cc3c(cc2nc1Cl)OCO3)C(=O)c1cccc(C)c1 | -0.33%
6 | O=C(O)C1C2C=CC(O2)C1C(=O)NCCc1cccc(Cl)c1 (configuration not stated) | -0.74%
7 | Cc1oc2cc(Br)c(O)c(Br)c2c1C(=O)c1ccccc1 | -0.51%
8 | COc1ccccc1Nc1nnc(SC(C)C(=O)NC2CC2)s1 (configuration not stated) | -0.47%
9 | COc1ccc(/C(=N\O)c2nccc3cc(OC)c(OC)cc23)cc1OC | -0.42%
10 | Oc1ccc(CN2CCN(c3ncccn3)CC2)cc1 | -0.36%
11 | Cc1cccnc1C(NC(=O)C1CCN(Cc2ccc(Cl)c(Cl)c2)CC1)c1ccc(Cl)cc1 (configuration not stated) | -0.69%
12 | CCCCNc1c(-c2cccc(Sc3ccc(OC)cc3)c2)nc2ccccn12 | -0.06%
13 | CC(C)Oc1ccccc1C(=O)NC(CO)C(=O)O (configuration not stated) | -0.52%
14 | Cc1cc(C(=O)OCC(=O)N2c3ccccc3NC(=O)C2(C)C)c(C)n1-c1ccccc1 | -0.15%
15 | O=C(c1ccncc1)N1CCN(c2ccc3ccccc3n2)CC1 | 0.53% (active)
16 | Cc1ccc(CN2CCN(c3ncccn3)CC2)c(C)c1 | -0.26%
17 | COc1ccc(C(C)=O)cc1COC(=O)Cn1cnc2ccccc2c1=O | 0.31%
18 | COc1cccc(NC(=O)CSc2nnc(-c3cccnc3)o2)c1 | -0.3%
19 | O=C(COC(=O)c1cc(S(=O)(=O)N2CCOCC2)ccc1F)NC1CC1 | -0.39%
20 | CSc1ncnc2c1ncn2CCCNCc1cccs1 | -0.51%
21 | C=C1C(=O)OC2C1CCC(C)=CCCC1(C)OC21 (configuration not stated) | -0.63%
22 | Cc1cc(C)n(S(=O)(=O)c2cccc([N+](=O)[O-])c2)n1 | -0.31%
23 | O=C(NCc1ccco1)c1cccn2c(=O)c3c4c(sc3nc12)CCCC4 | -0.39%
24 | COC(=O)CC(=O)N1CCN(c2ccc(Cl)c(Cl)c2)CC1 | -0.63%

Row | Structure (SMILES) | activation
25 | O=C(NCCCN1CCN(c2ccccc2F)CC1)C1CCC(=O)N1C1CCCCC1 (configuration not stated) | -0.51%
26 | C/C(=N\NC(=O)COc1c(C)cccc1C)c1cccs1 | -0.05%
27 | C/C(=N\NC(=S)NC1CCCCC1)c1ccc(C)o1 | -0.73%
28 | CCOC(=O)[C@]12CCCC=C1N(Cc1ccc3c(c1)OCO3)C(=O)[C@H](CC(=O)NCc1cccs1)C2 | -0.19%
29 | O=C(OCC(=O)N1CCOCC1)c1ccc2ccccc2c1 | -0.5%
30 | CCCC(=O)N=c1sc2cccc(F)c2n1C | -0.39%
31 | CCOc1ccc(/C(O)=C2\C(=O)C(=O)N(c3ccc(OC)cc3)C2c2ccccc2[N+](=O)[O-])cc1 (configuration not stated) | -0.58%
32 | Cc1ccc(S(=O)(=O)N2CCN(c3ncnc4ccccc34)CC2)cc1 | 0.43%
33 | Cc1ccc(NC(=O)CCOc2ccccc2)cc1S(=O)(=O)Nc1ccccc1Cl | -0.34%
34 | COc1ccc(NS(=O)(=O)c2cc(C(=O)Nc3ccccc3C(=O)O)ccc2C)cc1 | -0.47%
35 | COc1cccc(OC)c1OCCN1CCN(C(=O)c2ccco2)CC1 | -0.41%
36 | COc1ccc2c(Cl)c(-c3nnco3)sc2c1 | -0.41%
37 | COc1ccc(N2CC(C(=O)NCCN3C(=O)S/C(=C\c4cccnc4)C3=O)CC2=O)c(OC)c1 (configuration not stated) | -0.55%
38 | CCn1c(SCC(=O)N2CCCC2=O)nc2ccccc21 | -0.43%
39 | COc1ccc(/C=N/Nc2ccccc2C(=O)O)cc1 | 0.45%
40 | Nc1cc(C(=O)N2CCN(c3ccccc3Cl)CC2)ccc1N1CC2CC(C1)c1cccc(=O)n1C2 (configuration not stated) | -0.61%
41 | O=C1CC(c2cccc(Cl)c2)CC(O)=C1C=Nc1ccccc1 (configuration not stated) | -0.61%
42 | COC(=O)c1ccc(CSc2nnc(NC(C)C)s2)cc1 | -0.75%
43 | CO/N=C/CC(=O)c1ccc(OC)cc1 | -0.34%
44 | Cc1[nH]c2ccccc2c1CCN(Cc1cccs1)C(=S)NC(C)(C)C | -0.25%
45 | O=C(Cc1ccccc1)n1nc(-c2ccccc2)nc1NCc1ccco1 | 0.54% (active)
46 | Cc1ccc2nc(-c3ccncc3)cc(C(=O)Nc3ccncc3)c2c1 | 3.9% (active)
47 | Cc1ccc2c(c1)NCC(C(=O)NC1CCC(C)CC1)O2 (configuration not stated) | -0.52%
